Source: PubChem BioAssay AID492951 (Molecular Libraries Program, Specialized Chemistry Center, …, 2010)
Active and inactive are the calls of the source.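 The calls were made as follows: active = inhibition above 10%; inactive = the rest.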

What follows are compounds tested against Hexokinase-4 (Homo sapiens) (UniProt P35557) (assay: hGlck enzyme activity off-target inhibitors – biochemical, recombinant hGlck, counter-screen for TbHK1 inhibitor project (AID 492951)). Conditions: G6PDH-coupled NADH absorbance 340 nm, at 10 µM; active compounds read high.
How it was run: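 Test system: recombinant human glucokinase, G6PDH-coupled; Medium: pH 7.9 TEA buffer, MgCl2, NAD+; Also added: 20 mM glucose as reaction starter, plus 1 mM ATP; Compound dosing: single final test compound dose of 10 µM; Schedule: 10 min preincubation at room temperature; Measured by: NADH formation by absorbance at 340 nm; Repeats: triplicate.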

Hexokinase-4 (Homo sapiens), sequence (P35557 whole entry, looked up): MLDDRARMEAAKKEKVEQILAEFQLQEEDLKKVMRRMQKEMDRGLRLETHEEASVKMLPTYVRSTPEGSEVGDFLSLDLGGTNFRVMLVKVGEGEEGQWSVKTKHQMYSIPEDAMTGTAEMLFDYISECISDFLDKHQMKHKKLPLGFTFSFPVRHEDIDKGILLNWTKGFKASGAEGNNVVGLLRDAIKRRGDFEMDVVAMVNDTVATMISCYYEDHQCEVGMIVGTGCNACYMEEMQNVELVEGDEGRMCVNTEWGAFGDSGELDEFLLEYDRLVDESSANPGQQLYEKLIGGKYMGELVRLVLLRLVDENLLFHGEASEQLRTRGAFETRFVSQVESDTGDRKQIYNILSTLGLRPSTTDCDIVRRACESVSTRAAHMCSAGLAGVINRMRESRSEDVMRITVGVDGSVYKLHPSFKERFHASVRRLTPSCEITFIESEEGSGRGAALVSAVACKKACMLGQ

SMILES | outcome | inhibition
COc1cccc(CC(=O)Nc2cc(Cl)ccc2C(=O)O)c1 | inactive | –
O=c1c2ccccc2on1-c1ccccc1 | inactive | –
CC(C)(C)c1ccc(C(=O)Nc2cc(Br)ccc2C(=O)O)cc1 | – | 26.2% (active)
O=C(NCc1ccccc1)n1sc2ccccc2c1=O | – | 38.3% (active)
COc1ccccc1NC(=O)Cn1sc2ccccc2c1=O | – | 8.4% (inactive)
COc1ccc(C(=O)Nc2cc(Cl)ccc2O)cc1 | – | 22.2% (active)
O=C(Cn1sc2ccccc2c1=O)Nc1ccc(I)cc1 | – | 36.2% (active)
CC(C)(C)c1ccc(C(=O)Nc2cc(Cl)c(F)cc2C(=O)O)cc1 | inactive | –
CN(Cc1ccccc1)C(=O)Cn1sc2ccccc2c1=O | – | 30.6% (active)
COC(=O)c1ccc(Cl)cc1NC(=O)c1ccc(Cl)cc1 | inactive | –
COc1ccc(NC(=O)Cn2sc3ccccc3c2=O)cc1 | inactive | –
COc1ccc(C(=O)Nc2cc(Cl)ccc2C(=O)O)cc1OC | – | 20.1% (active)
O=C(Nc1cc(Cl)ccc1C(=O)O)c1ccc2c(c1)CCC2 | – | 12.2% (active)
COc1ccc(CC(=O)Nc2cc(Cl)ccc2C(=O)O)cc1 | inactive | –
COc1ccc2c(=O)n(-c3ccccc3)sc2c1 | inactive | –
CC(C)c1ccc(C(=O)Nc2cc(Cl)ccc2C(=O)O)cc1 | inactive | –
COc1ccc(C(=O)Nc2cc(Br)ccc2C(=O)O)cc1 | inactive | –
O=C(Cn1sc2ccccc2c1=O)N1CCOCC1 | inactive | –
Cn1sc(=O)c2ccccc21 | – | 56.2% (active)

SMILES | outcome | inhibition
O=C(Nc1cc(Cl)ccc1C(=O)O)c1ccc(OC(F)(F)F)cc1 | – | 13.1% (active)
CCC(C)(C)c1ccc(C(=O)Nc2cc(Cl)ccc2C(=O)O)cc1 | – | 26% (active)
COc1ccc(C(=O)Nc2ccccc2C(=O)O)cc1 | inactive | –
Cc1ccc(C(=O)Nc2cc(Cl)ccc2C(=O)O)cc1C | inactive | –
O=C(c1ccccc1)n1sc2ccccc2c1=O | inactive | –
CCOc1ccc(C(=O)Nc2cc(Cl)ccc2C(=O)O)cc1 | – | 9.4% (inactive)
O=c1c2cc([N+](=O)[O-])ccc2sn1-c1ccccc1 | – | 11.4% (active)
CCc1ccc(C(=O)Nc2cc(Cl)ccc2C(=O)O)cc1 | inactive | –
COc1ccc(C(=O)Nc2cc(Cl)ccc2-c2noc(=O)[nH]2)cc1 | – | 30.1% (active)
COc1ccc(C(=O)Nc2cccc(Cl)c2)cc1 | inactive | –
COc1ccc(C(=O)Nc2cc(Cl)ccc2C(N)=O)cc1 | – | 17.9% (active)
COc1ccc(C(=O)Nc2cc(Cl)ccc2C#N)cc1 | inactive | –
O=C(Cn1sc2ccccc2c1=O)Nc1cccc(I)c1 | inactive | –
CC(C)(C)c1ccc(C(=O)Nc2cc(Cl)c(Br)cc2C(=O)O)cc1 | – | 11.9% (active)
COc1ccc(C(=O)Nc2cc(F)cc(F)c2O)cc1 | inactive | –
COc1ccc(C(=O)Nc2cc(Cl)ccc2C(=O)O)cc1 | – | 7.8% (inactive)
O=c1c2cc(F)ccc2sn1-c1ccc(Cl)cc1 | – | 40% (active)
O=c1c2ccc(Br)cc2sn1-c1ccccc1 | – | 33.8% (active)
O=C(Cn1sc2ccccc2c1=O)Nc1ccccc1I | – | 14.5% (active)
